Laboratory results from ChEMBL document CHEMBL4376814, “Novel cyclin-dependent kinase 9 (CDK9) inhibitor with suppression of cancer stemness activity against non-small-cell lung cancer” (Eur J Med Chem, 2019).
Active and inactive are the calls of the source. No cut-off for these calls is given here.

Assays:
A549 [1] = test: Antiproliferative activity against human A549 cells assessed as inhibition of cell viability at 1 uM after 72 hrs by CCK-8 assay relative to control; format: functional; conditions: A549, 72 h
In short: (§1)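 Single-concentration viability screen using CCK-8. Cells were seeded at 3000/well and treated for 72 h. A450 read after 1-4 h with reagent. Percent inhibition calculated against untreated control and blank wells as (Ac−As)/(Ac−Ab)×100%.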

[2] = molecular target: T1, CDK4/Cyclin D3 (Homo sapiens) (UniProt P11802+P30281); test: Inhibition of recombinant full-length human CDK4/cyclinD3 at 500 nM using Rb fragment as substrate measured after 40 mins in presence of [gamma33P]ATP by scintillation counting method relative to control; format: protein-complex assay
In short: (§2)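 Percent inhibition of kinase activity at a single compound concentration, measured by the outsourced Eurofins KinaseProfiler panel. Values are the mean of two independent experiments.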

[3] = molecular target: T2, CDK9/cyclin T1 (Homo sapiens) (UniProt O60563+P50750); test: Inhibition of recombinant full-length human CDK9/cyclinT1 at 1 uM using KTFCGTPEYLAPEVRREPRILSEEEQEMFRDFDYIADWC peptide as substrate measured after 40 mins in presence of [gamma33P]ATP by scintillation counting method relative to control; format: protein-complex assay; in short: as §2
NCI-H1299 [4] = test: Antiproliferative activity against human H1299 cells assessed as inhibition of cell viability at 10 uM after 72 hrs by CCK-8 assay relative to control; format: functional; conditions: NCI-H1299, 72 h; in short: as §1
NCI-H1299 [5] = test: Antiproliferative activity against human H1299 cells assessed as inhibition of cell viability at 1 uM after 72 hrs by CCK-8 assay relative to control; format: functional; conditions: NCI-H1299, 72 h; in short: as §1
[6] = molecular target: T2, CDK9/cyclin T1 (Homo sapiens); test: Inhibition of recombinant full-length human CDK9/cyclinT1 at 500 nM using KTFCGTPEYLAPEVRREPRILSEEEQEMFRDFDYIADWC peptide as substrate measured after 40 mins in presence of [gamma33P]ATP by scintillation counting method relative to control; format: protein-complex assay; in short: as §2
[7] = molecular target: T1, CDK4/Cyclin D3 (Homo sapiens); test: Inhibition of recombinant full-length human CDK4/cyclinD3 at 1 uM using Rb fragment as substrate measured after 40 mins in presence of [gamma33P]ATP by scintillation counting method relative to control; format: protein-complex assay; in short: as §2
[8] = molecular target: T3, CDK6/cyclin D3 (Homo sapiens) (UniProt P30281+Q00534); test: Inhibition of recombinant full-length human CDK6/cyclinD3 at 1 uM using histone H1 as substrate measured after 40 mins in presence of [gamma33P]ATP by scintillation counting method relative to control; format: protein-complex assay; in short: as §2
[9] = molecular target: T3, CDK6/cyclin D3 (Homo sapiens); test: Inhibition of recombinant full-length human CDK6/cyclinD3 at 500 nM using histone H1 as substrate measured after 40 mins in presence of [gamma33P]ATP by scintillation counting method relative to control; format: protein-complex assay; in short: as §2
A549 [10] = test: Antiproliferative activity against human A549 cells assessed as inhibition of cell viability at 10 uM after 72 hrs by CCK-8 assay relative to control; format: functional; conditions: A549, 72 h; in short: as §1

Row | inhibition [2] | inhibition [3] | inhibition [6] | inhibition [7] | inhibition [8] | inhibition [9] | Structure (SMILES) | inhibition at 1 µM (A549 [1]) | inhibition at 10 µM (NCI-H1299 [4]) | inhibition at 1 µM (NCI-H1299 [5]) | inhibition at 10 µM (A549 [10])
1 | 89% | 96% | 93% | 94% | 72% | 43% | CN(C)C(=O)c1cc2cnc(Nc3ccc(N=C=S)cc3)nc2n1C1CCCC1 | 44.4% | 83.7% | 46.9% | 97.9%
2 |  | 72% | 79% | 63% | 1% |  | CN(C)C(=O)c1cc2cnc(Nc3ccc(NC(=O)CCCCCCCN=C=S)cc3C(F)(F)F)nc2n1C1CCCC1 |  |  |  | 
3 | 91% | 73% | 18% | 84% | 64% | 46% | CN(C)C(=O)c1cc2cnc(Nc3ccc(C(=O)NCCCCCCCN=C=S)cn3)nc2n1C1CCCC1 |  |  |  | 
4 | 92% | 84% | 40% | 95% | 89% | 54% | CN(C)C(=O)c1cc2cnc(Nc3ccc(C(=O)NCCCN=C=S)cn3)nc2n1C1CCCC1 |  |  |  | 
5 | 85% | 97% | 96% | 90% | 89% | 59% | CN(C)C(=O)c1cc2cnc(Nc3ccc(S(=O)(=O)NCCCN=C=S)cc3)nc2n1C1CCCC1 | 58.9% | 72.8% | 41.3% | 102%
6 | 99% | 97% | 99% | 96% | 90% | 64% | CN(C)C(=O)c1cc2cnc(Nc3ccc(NC(=O)CCCCCN=C=S)cc3)nc2n1C1CCCC1 | 56.1% | 85% | 34.3% | 100%
7 |  | 78% | 34% | 19% | 42% |  | O=C(CCCCCCCN=C=S)Nc1ccc(Nc2ncc3nnn(C4CCCC4)c3n2)cc1 |  |  |  | 
8 | 91% | 85% | 41% | 95% | 88% | 53% | CN(C)C(=O)c1cc2cnc(Nc3ccc(C(=O)NCCCCN=C=S)cn3)nc2n1C1CCCC1 |  |  |  | 
9 | 93% | 73% | 27% | 95% | 82% | 52% | CN(C)C(=O)c1cc2cnc(Nc3ccc(C(=O)NCCCCCCN=C=S)cn3)nc2n1C1CCCC1 |  |  |  | 
10 | 101% | 97% | 97% | 97% | 94% | 79% | CN(C)C(=O)c1cc2cnc(Nc3ccc(C(=O)NCCCCCN=C=S)cc3)nc2n1C1CCCC1 | 29.3% | 76.5% | 50.3% | 100%
11 |  | 81% | 5% | 45% | 47% |  | CN(C)C(=O)c1cc2cnc(Nc3ccc(C(=O)NCCCCCCN=C=S)cc3O)nc2n1C1CCCC1 |  |  |  | 
12 | 100% | 97% | 99% | 97% | 93% | 71% | CN(C)C(=O)c1cc2cnc(Nc3ccc(NC(=O)CCCCN=C=S)cc3)nc2n1C1CCCC1 | 38.2% | 82.5% | 58.6% | 102%
13 |  | 17% |  | 14% | inactive |  | CN(C)C(=O)c1cc2cnc(NNC(=O)CCCCCCCN=C=S)nc2n1C1CCCC1 |  |  |  | 
14 | 91% | 98% | 99% | 90% | 92% | 64% | CN(C)C(=O)c1cc2cnc(Nc3ccc(S(=O)(=O)NCCCCN=C=S)cc3)nc2n1C1CCCC1 | 39.4% | 72.7% | 29.9% | 101%
15 | 85% | 98% | 95% | 91% | 89% | 51% | CN(C)C(=O)c1cc2cnc(Nc3ccc(S(=O)(=O)NCCCCCN=C=S)cc3)nc2n1C1CCCC1 | 56.6% | 83.4% | 52.1% | 102%
16 |  | 84% | 7% | 37% | 42% |  | CN(C)C(=O)c1cc2cnc(Nc3ccc(C(=O)NCCCCCCCN=C=S)cc3O)nc2n1C1CCCC1 |  |  |  | 
17 | 75% | 87% | 76% | 86% | 69% | 51% | CN(C)C(=O)c1cc2cnc(Nc3ccc(NC(=O)CCCCCCCN=C=S)c(F)c3)nc2n1C1CCCC1 |  |  |  | 
18 | 99% | 98% | 99% | 98% | 93% | 70% | CN(C)C(=O)c1cc2cnc(Nc3ccc(NC(=O)CCCN=C=S)cc3)nc2n1C1CCCC1 | 56.1% | 78.8% | 39.7% | 102%
19 | 89% | 95% | 90% | 93% | 81% | 63% | CN(C)C(=O)c1cc2cnc(Nc3ccc(CNC(=O)CCCCCCCN=C=S)cc3)nc2n1C1CCCC1 | 17.8% | 91.7% | 53.8% | 98.9%
20 | 99% | 99% | 98% | 98% | 93% | 79% | CN(C)C(=O)c1cc2cnc(Nc3ccc(C(=O)NCCCCN=C=S)cc3)nc2n1C1CCCC1 | 30.2% | 74.2% | 55.2% | 102%
21 | 99% | 99% | 98% | 97% | 86% | 65% | CN(C)C(=O)c1cc2cnc(Nc3ccc(NC(=O)CCCCCCN=C=S)cc3)nc2n1C1CCCC1 | 43.3% | 80.9% | 50.9% | 102%
22 |  | 11% |  | 14% | 1% |  | CN(C)C(=O)c1cc2cnc(Nc3ccccc3NC(=O)CCCCCCCN=C=S)nc2n1C1CCCC1 |  |  |  | 
23 | 94% | 87% | 37% | 94% | 87% | 55% | CN(C)C(=O)c1cc2cnc(Nc3ccc(C(=O)NCCCCCN=C=S)cn3)nc2n1C1CCCC1 |  |  |  | 
24 | 98% | 98% | 100% | 99% | 94% | 69% | CN(C)C(=O)c1cc2cnc(Nc3ccc(C(=O)NCCCN=C=S)cc3)nc2n1C1CCCC1 | 32.9% | 91.2% | 65.1% | 102%
25 | 91% | 58% | 3% | 98% | 93% | 62% | CN(C)C(=O)c1cc2cnc(Nc3ccc(N4CCN(C(=O)CCCCCCCN=C=S)CC4)cn3)nc2n1C1CCCC1 |  |  |  | 
